Among the data in ChEMBL document CHEMBL4229571, “Development of 13H-benzo[f]chromeno[4,3-b][1,7]naphthyridines and their salts as potent cytotoxic agents and topoisomerase I/IIα inhibitors” (2018) are Ratio and inhibition values, retold here.

For experiment [1], the target named is DNA topoisomerase 2-alpha (Homo sapiens) (UniProt P11388). The experiment can be described thus: Potency index, ratio of test compound activity to etoposide activity for recombinant human DNA topoisomerase 2-alpha at 20 uM.
Sequence of DNA topoisomerase 2-alpha (Homo sapiens) (P11388 whole entry): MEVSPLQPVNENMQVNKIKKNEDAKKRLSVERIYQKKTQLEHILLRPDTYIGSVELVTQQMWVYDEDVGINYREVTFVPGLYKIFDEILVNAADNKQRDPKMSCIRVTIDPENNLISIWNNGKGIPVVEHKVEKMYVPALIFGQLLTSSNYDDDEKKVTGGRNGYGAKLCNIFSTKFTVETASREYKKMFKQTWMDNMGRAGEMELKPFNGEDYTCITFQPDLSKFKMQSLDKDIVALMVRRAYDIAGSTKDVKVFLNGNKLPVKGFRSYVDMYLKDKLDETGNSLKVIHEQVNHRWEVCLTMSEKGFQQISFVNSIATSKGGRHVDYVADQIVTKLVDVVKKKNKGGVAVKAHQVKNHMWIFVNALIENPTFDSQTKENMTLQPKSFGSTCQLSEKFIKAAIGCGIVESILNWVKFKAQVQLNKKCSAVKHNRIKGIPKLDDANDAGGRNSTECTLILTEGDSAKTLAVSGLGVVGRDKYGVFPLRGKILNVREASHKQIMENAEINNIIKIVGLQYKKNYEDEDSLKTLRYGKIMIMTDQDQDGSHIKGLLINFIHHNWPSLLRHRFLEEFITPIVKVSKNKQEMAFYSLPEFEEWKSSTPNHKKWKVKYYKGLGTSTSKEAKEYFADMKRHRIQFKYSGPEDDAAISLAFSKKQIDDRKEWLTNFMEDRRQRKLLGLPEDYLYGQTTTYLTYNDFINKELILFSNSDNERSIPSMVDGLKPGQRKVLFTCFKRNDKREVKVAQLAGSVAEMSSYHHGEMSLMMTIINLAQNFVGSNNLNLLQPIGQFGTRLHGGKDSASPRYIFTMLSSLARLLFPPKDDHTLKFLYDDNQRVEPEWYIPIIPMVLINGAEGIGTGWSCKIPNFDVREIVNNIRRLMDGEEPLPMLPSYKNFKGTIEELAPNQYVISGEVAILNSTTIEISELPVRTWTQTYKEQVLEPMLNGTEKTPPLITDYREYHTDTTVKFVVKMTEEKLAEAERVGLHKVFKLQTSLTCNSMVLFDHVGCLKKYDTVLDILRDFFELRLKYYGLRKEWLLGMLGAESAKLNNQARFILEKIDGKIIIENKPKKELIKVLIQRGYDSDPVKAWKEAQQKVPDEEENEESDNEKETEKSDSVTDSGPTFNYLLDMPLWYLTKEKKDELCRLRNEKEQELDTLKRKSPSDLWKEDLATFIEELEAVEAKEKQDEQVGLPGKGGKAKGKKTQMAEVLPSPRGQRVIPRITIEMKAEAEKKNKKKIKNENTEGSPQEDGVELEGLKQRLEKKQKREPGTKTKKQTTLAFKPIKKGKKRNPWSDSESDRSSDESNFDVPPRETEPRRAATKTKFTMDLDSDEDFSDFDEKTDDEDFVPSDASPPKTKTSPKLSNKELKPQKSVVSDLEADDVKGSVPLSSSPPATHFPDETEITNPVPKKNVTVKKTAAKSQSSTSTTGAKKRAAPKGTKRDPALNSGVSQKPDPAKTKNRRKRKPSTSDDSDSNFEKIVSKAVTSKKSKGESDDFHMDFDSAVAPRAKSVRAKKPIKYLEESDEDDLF
Experiment [2] deals with T1, DNA topoisomerase 1 (Homo sapiens) (UniProt P11387).
T1 sequence (whole entry): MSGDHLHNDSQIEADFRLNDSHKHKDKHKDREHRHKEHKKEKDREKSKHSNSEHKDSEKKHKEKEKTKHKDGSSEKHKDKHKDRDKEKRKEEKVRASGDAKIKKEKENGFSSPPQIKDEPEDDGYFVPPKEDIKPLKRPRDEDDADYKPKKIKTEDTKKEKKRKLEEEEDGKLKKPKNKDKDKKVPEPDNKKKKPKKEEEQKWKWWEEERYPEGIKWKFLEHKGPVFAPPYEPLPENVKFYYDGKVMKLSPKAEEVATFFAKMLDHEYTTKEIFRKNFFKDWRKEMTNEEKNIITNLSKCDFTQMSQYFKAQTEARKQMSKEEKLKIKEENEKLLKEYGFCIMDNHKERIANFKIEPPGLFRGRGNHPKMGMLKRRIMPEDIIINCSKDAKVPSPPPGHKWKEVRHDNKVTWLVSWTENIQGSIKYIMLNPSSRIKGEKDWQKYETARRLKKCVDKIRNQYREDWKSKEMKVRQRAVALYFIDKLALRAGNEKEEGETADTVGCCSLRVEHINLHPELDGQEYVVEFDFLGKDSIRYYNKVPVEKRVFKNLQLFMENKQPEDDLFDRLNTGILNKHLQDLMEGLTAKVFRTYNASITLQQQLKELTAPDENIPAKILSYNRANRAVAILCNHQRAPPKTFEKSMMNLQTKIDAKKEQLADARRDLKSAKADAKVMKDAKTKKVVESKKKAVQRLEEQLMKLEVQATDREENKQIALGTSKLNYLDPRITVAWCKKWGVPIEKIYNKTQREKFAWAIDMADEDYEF
The experiment can be described thus: Inhibition of recombinant human DNA topoisomerase 1 at 20 uM using supercoiled pBR322 DNA as substrate after 30 mins by densitometric analysis relative to control. Put shortly:
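Relaxation of 100 ng supercoiled pBR322 by 1 unit recombinant human topo I, 37 °C for 30 min, in 10 mM Tris-HCl pH 7.9, 150 mM NaCl, 0.1% BSA, 1 mM spermidine, 5% glycerol. Stopped with sarcosyl solution, run on 1% agarose/TAE at 15 V for 7 h, ethidium bromide stained, bands quantified by densitometry. Camptothecin as positive control. Compounds first screened at 100 μM; those over 30% inhibition retested at 20 μM.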

Experiment [3] has as its target DNA topoisomerase 2-alpha (Homo sapiens) (UniProt P11388). The experiment can be described thus: Inhibition of recombinant human DNA topoisomerase 2-alpha at 20 uM using supercoiled pBR322 DNA as substrate after 30 mins by densitometric analysis relative to control. Put shortly:
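200 ng supercoiled pBR322 with 4 units human topo IIα, 30 min at 30 °C, in 10 mM Tris–HCl pH 7.9, 50 mM NaCl, 5 mM MgCl2, 1 mM EDTA, 1 mM ATP, 15 μg/mL BSA. Stopped with EDTA, run on 1% agarose/TAE at 60 V for 1 h, bands quantified by densitometry. Etoposide as positive control. Screening at 100 μM; above 30% inhibition, retested at 20 μM.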

Usually inhibition stands for the change of the read-out against control, counted positive when it falls. Turning to `Cc1ccc(-c2c3c(nc4cnc5ccccc5c24)-c2ccccc2OC3)cc1`, the Ratio in experiment [1] came to 1.25. For the same compound, the inhibition amounted to 11.1% in experiment [2] and 38.3% in experiment [3].
